Values after ≈ are worked out from the molar mass of the structure shown. Active and inactive are the calls of the source. No cut-off for these calls is given here.
Key:
Haemophilus influenzae [1] = assay: Antimicrobial activity against imipenem-susceptible invasive nontypeable Haemophilus influenzae isolate 251 by Etest; type: functional
Procedure, shortened: (§1)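 Etest MIC on Haemophilus test medium (HTM) agar plates following CLSI guidelines, with a high inoculum (3 × 10^8 to 4 × 10^8 CFU/ml). Strains were maintained on Vitox-supplemented chocolate agar at 37°C with 5% CO2. H. influenzae ATCC 49247 and ATCC 10211 served as quality controls. Interpretation used CLSI breakpoints.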

Haemophilus influenzae [2] = assay: Antimicrobial activity against imipenem-resistant invasive nontypeable Haemophilus influenzae isolate 183 by Etest; type: functional
Procedure, shortened: (§2)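 Imipenem MIC read by Etest on Haemophilus test medium (HTM) agar following CLSI guidelines; inoculum about 3 × 10^8 to 4 × 10^8 CFU/ml. H. influenzae ATCC 49247 and ATCC 10211 served as quality controls. Interpretation used CLSI breakpoints. Strains were maintained on Vitox-supplemented chocolate agar at 37°C with 5% CO2.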

Haemophilus influenzae [3] = assay: Antimicrobial activity against imipenem-resistant invasive nontypeable Haemophilus influenzae isolate 184 by Etest; type: functional; procedure, shortened: as §2
Haemophilus influenzae [4] = assay: Antimicrobial activity against imipenem-susceptible invasive nontypeable Haemophilus influenzae isolate 187 by Etest; type: functional; procedure, shortened: as §2
Haemophilus influenzae [5] = assay: Antimicrobial activity against imipenem-susceptible invasive nontypeable Haemophilus influenzae isolate 244 by Etest; type: functional; procedure, shortened: as §2
Haemophilus influenzae [6] = assay: Antimicrobial activity against imipenem-susceptible invasive nontypeable Haemophilus influenzae isolate 248 by Etest; type: functional; procedure, shortened: as §2
Haemophilus influenzae [7] = assay: Antimicrobial activity against imipenem-susceptible Haemophilus influenzae Rd by Etest; type: functional
Procedure, shortened: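 Etest MIC on HTM agar per CLSI, inoculum 3 × 10^8 to 4 × 10^8 CFU/ml, with strains grown on Vitox-supplemented chocolate agar at 37°C with 5% CO2. Imipenem and ampicillin MICs were tested in triplicate on separate days and reported as the range. ATCC 49247 and ATCC 10211 were the quality controls.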

Haemophilus influenzae [8] = assay: Antimicrobial activity against Haemophilus influenzae Rd transformed with ftsI gene from imipenem-resistant invasive nontypeable Haemophilus influenzae isolate 183 by Etest; type: functional
Procedure, shortened: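 Recipient strain Rd (ATCC 51907) was electroporated with the PCR-amplified full-length ftsI gene plus flanking DNA from strain 183, then selected on HTM agar with 4 μg/ml imipenem. Imipenem MIC was then read by Etest on HTM agar per CLSI, in triplicate on separate days, and reported as a range.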

Haemophilus influenzae [9] = assay: Antimicrobial activity against Haemophilus influenzae ATCC 10211 by Etest; type: functional; procedure, shortened: as §1
Haemophilus influenzae [10] = assay: Antimicrobial activity against imipenem-resistant invasive nontypeable Haemophilus influenzae isolate 183 at 1.56 uM by Etest; type: functional, organism-based
Procedure, shortened: (§3)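 CCCP was made up as a 100 mM DMSO stock and added to HTM agar at final 3.12, 1.56, 0.781 or 0.390 μM. Imipenem Etest was run on these plates per CLSI on HTM agar.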

Haemophilus influenzae [11] = assay: Antimicrobial activity against imipenem-resistant invasive nontypeable Haemophilus influenzae isolate 184 at 1.56 uM by Etest; type: functional, organism-based; procedure, shortened: as §3
Haemophilus influenzae [12] = assay: Antimicrobial activity against imipenem-resistant invasive nontypeable Haemophilus influenzae isolate 183 by Etest in presence of 0.781 uM efflux pump inhibitor carbonyl cyanide m-chlorophenyl-hydrazone; type: functional, organism-based; procedure, shortened: as §3
Haemophilus influenzae [13] = assay: Antimicrobial activity against imipenem-resistant invasive nontypeable Haemophilus influenzae isolate 184 by Etest in presence of 0.781 uM efflux pump inhibitor carbonyl cyanide m-chlorophenyl-hydrazone; type: functional, organism-based; procedure, shortened: as §3
Haemophilus influenzae [14] = assay: Antimicrobial activity against imipenem-resistant invasive nontypeable Haemophilus influenzae isolate 183 by Etest in presence of 0.390 uM efflux pump inhibitor carbonyl cyanide m-chlorophenyl-hydrazone; type: functional, organism-based; procedure, shortened: as §3
Haemophilus influenzae [15] = assay: Antimicrobial activity against imipenem-resistant invasive nontypeable Haemophilus influenzae isolate 184 by Etest in presence of 0.390 uM efflux pump inhibitor carbonyl cyanide m-chlorophenyl-hydrazone; type: functional, organism-based; procedure, shortened: as §3
Haemophilus influenzae [16] = assay: Antimicrobial activity against imipenem-resistant invasive nontypeable Haemophilus influenzae isolate 183 by standard broth dilution method; type: functional
Procedure, shortened: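 Imipenem MIC by CLSI standard broth dilution method; inoculum 5 × 10^5 CFU/ml.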

Haemophilus influenzae [17] = assay: Antimicrobial activity against imipenem-resistant invasive nontypeable Haemophilus influenzae isolate 184 by standard broth dilution method; type: functional
Procedure, shortened: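 Broth dilution MIC per CLSI standard procedure. Inoculum 5 × 10^5 CFU/ml, lower than the Etest inoculum. Strain first grown on Vitox-supplemented chocolate agar at 37°C with 5% CO2. Beta-lactamase checked by nitrocefin stick test.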

For O=C(N[C@H](CO)[C@H](O)c1ccc([N+](=O)[O-])cc1)C(Cl)Cl [CHLORAMPHENICOL], which MIC (Haemophilus influenzae [1]) is on record?
Its MIC is 0.25 µg/mL (≈ 0.774 µM).

What about the MIC (Haemophilus influenzae [2]) of the same molecule?
The MIC was 0.38 µg/mL (≈ 1.18 µM).

And the MIC (Haemophilus influenzae [3])?
Its MIC is 0.5 µg/mL (≈ 1.55 µM).

What about the MIC (Haemophilus influenzae [4]) of the same molecule?
Its MIC is 0.38 µg/mL (≈ 1.18 µM).

And the MIC (Haemophilus influenzae [5])?
The MIC was 0.38 µg/mL (≈ 1.18 µM).

And the MIC (Haemophilus influenzae [6])?
The MIC was 0.38 µg/mL (≈ 1.18 µM).

CC1(C)S[C@@H]2[C@H](NC(=O)[C@H](N)c3ccccc3)C(=O)N2[C@H]1C(=O)O [AMPICILLIN] was tested. Which MIC (Haemophilus influenzae [1]) did it give?
The MIC was 0.125 µg/mL (≈ 0.358 µM).

What about the MIC (Haemophilus influenzae [7]) of the same molecule?
Its MIC is 0.064 µg/mL (≈ 0.183 µM).

What about the MIC (Haemophilus influenzae [8]) of the same molecule?
The MIC was 0.38 µg/mL (≈ 1.09 µM).

And the MIC (Haemophilus influenzae [2])?
The MIC was 0.75 µg/mL (≈ 2.15 µM).

And the MIC (Haemophilus influenzae [3])?
Its MIC is 0.5 µg/mL (≈ 1.43 µM).

And the MIC (Haemophilus influenzae [4])?
Its MIC is 0.19 µg/mL (≈ 0.544 µM).

What about the MIC (Haemophilus influenzae [5]) of the same molecule?
Its MIC is 0.25 µg/mL (≈ 0.715 µM).

What about the MIC (Haemophilus influenzae [6]) of the same molecule?
Its MIC is 0.125 µg/mL (≈ 0.358 µM).

CO/N=C(\C(=O)N[C@@H]1C(=O)N2C(C(=O)O)=C(CSc3nc(=O)c(O)nn3C)CS[C@H]12)c1csc(N)n1 [CEFTRIAXONE] was tested. Which MIC (Haemophilus influenzae [7]) did it give?
Its MIC is under 0.016 µg/mL.

What about the MIC (Haemophilus influenzae [8]) of the same molecule?
The MIC was under 0.016 µg/mL.

And the MIC (Haemophilus influenzae [2])?
Its MIC is 0.032 µg/mL (≈ 0.0577 µM).

How did the MIC (Haemophilus influenzae [1]) turn out when CO/N=C(\C(=O)N[C@@H]1C(=O)N2C(C(=O)O)=C(COC(C)=O)CS[C@H]12)c1csc(N)n1 [CEFOTAXIME] was run?
The MIC was 0.016 µg/mL (≈ 0.0351 µM).

What about the MIC (Haemophilus influenzae [7]) of the same molecule?
Its MIC is 0.5 µg/mL (≈ 1.1 µM).

And the MIC (Haemophilus influenzae [2])?
The MIC was 0.047 µg/mL (≈ 0.103 µM).

And the MIC (Haemophilus influenzae [3])?
The MIC was 0.125 µg/mL (≈ 0.274 µM).

And the MIC (Haemophilus influenzae [4])?
The MIC was 0.047 µg/mL (≈ 0.103 µM).

What about the MIC (Haemophilus influenzae [5]) of the same molecule?
Its MIC is 0.016 µg/mL (≈ 0.0351 µM).

What about the MIC (Haemophilus influenzae [6]) of the same molecule?
The MIC was 0.016 µg/mL (≈ 0.0351 µM).

Which results are given for C[C@@H](O)[C@H]1C(=O)N2C(C(=O)O)=C(SCCNC=N)C[C@H]12 [IMIPENEM ANHYDROUS]?
MIC (Haemophilus influenzae [1]): 0.5 µg/mL (≈ 1.67 µM); MIC (Haemophilus influenzae [9]): 1.5 µg/mL (≈ 5.01 µM); MIC (Haemophilus influenzae [7]): 0.38 µg/mL (≈ 1.27 µM); MIC (Haemophilus influenzae [8]): 4 µg/mL (≈ 13.4 µM); Activity (Haemophilus influenzae [10]): inactive; Activity (Haemophilus influenzae [11]): inactive; Activity (Haemophilus influenzae [12]): Active; Activity (Haemophilus influenzae [13]): Active; Activity (Haemophilus influenzae [14]): Active; Activity (Haemophilus influenzae [15]): Active; MIC (Haemophilus influenzae [16]): 2 µg/mL (≈ 6.68 µM); MIC (Haemophilus influenzae [17]): 1 µg/mL (≈ 3.34 µM); MIC (Haemophilus influenzae [2]): ≥ 32 µg/mL; MIC (Haemophilus influenzae [3]): ≥ 32 µg/mL; MIC (Haemophilus influenzae [4]): 1.5 µg/mL (≈ 5.01 µM); MIC (Haemophilus influenzae [5]): 0.5 µg/mL (≈ 1.67 µM); MIC (Haemophilus influenzae [6]): 0.25 µg/mL (≈ 0.835 µM)

Source: ChEMBL document CHEMBL1154422, “First characterization of heterogeneous resistance to imipenem in invasive nontypeable Haemophilus influenzae isolates” (2007)
